# Target: T1, 5-hydroxytryptamine receptor 1A (Homo sapiens, UniProt P08908)
# T1 sequence (P08908 whole entry): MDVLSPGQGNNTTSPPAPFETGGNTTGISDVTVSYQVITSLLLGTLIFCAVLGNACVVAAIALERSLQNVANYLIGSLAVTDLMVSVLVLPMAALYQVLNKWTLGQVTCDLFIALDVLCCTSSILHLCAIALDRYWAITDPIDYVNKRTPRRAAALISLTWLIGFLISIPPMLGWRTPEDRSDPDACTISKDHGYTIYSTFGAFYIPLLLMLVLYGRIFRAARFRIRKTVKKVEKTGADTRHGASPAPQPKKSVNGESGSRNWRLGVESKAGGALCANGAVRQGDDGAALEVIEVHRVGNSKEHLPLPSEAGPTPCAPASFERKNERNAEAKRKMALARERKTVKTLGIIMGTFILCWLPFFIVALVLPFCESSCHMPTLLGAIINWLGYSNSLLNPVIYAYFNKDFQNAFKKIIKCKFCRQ
# Experiment: Antagonism of 5-hydroxytryptamine 1A receptor was determined in vitro using a [35S]GTP-gamma-S,
# Format: functional
row,SMILES,IC50
1,C1=C(c2c[nH]c3ncccc23)CCN(CCOc2cccc3[nH]ccc23)C1,38.9 nM
2,Fc1ccc2[nH]cc(C3=CCN(CCOc4cccc5c4OCCO5)CC3)c2c1,684 nM
3,C1=C(c2c[nH]c3ccccc23)CCN(CCOc2cccc3ncccc23)C1,524 nM
4,Fc1ccc2c(C3CCN(CCOc4cccc5c4OCCO5)CC3)c[nH]c2c1,666 nM
5,C1=C(c2c[nH]c3ccccc23)CCN(CCOc2cccc3c2OCCO3)C1,222 nM

# Target: T1, 5-hydroxytryptamine receptor 1A
# Experiment: Antagonism at the 5-hydroxytryptamine 1A receptor was determined in vitro using a [35S]GTP-gamma-S,
# Format: functional
row,SMILES,IC50
1,C1=C(c2c[nH]c3ncccc23)CCN(CCOc2cccc3ncccc23)C1,181 nM
2,C1=C(c2c[nH]c3ccccc23)CCN(CCOc2cccc3[nH]ccc23)C1,115 nM

# Target: T2, 5-hydroxytryptamine receptor 1A (Homo sapiens) (UniProt P08908)
# T2 sequence (whole entry): T1 sequence (P08908 whole entry)
# Experiment: Agonist activity at the 5-hydroxytryptamine 1A receptor was determined in vitro using a [35S]GTP-gamma-S,
# Format: functional
row,SMILES,Emax
1,C1=C(c2c[nH]c3ncccc23)CCN(CCOc2cccc3[nH]ccc23)C1,7
2,C1=C(c2c[nH]c3ncccc23)CCN(CCOc2cccc3ncccc23)C1,0
3,Fc1ccc2[nH]cc(C3=CCN(CCOc4cccc5c4OCCO5)CC3)c2c1,11
4,C1=C(c2c[nH]c3ncccc23)CCN(CCOc2cccc3c2OCCO3)C1,30
5,C1=C(c2c[nH]c3ccccc23)CCN(CCOc2cccc3ncccc23)C1,14
6,Fc1ccc2c(C3=CCN(CCOc4cccc5c4OCCO5)CC3)c[nH]c2c1,53
7,Fc1ccc2c(C3CCN(CCOc4cccc5c4OCCO5)CC3)c[nH]c2c1,29.5
8,C1=C(c2c[nH]c3ccccc23)CCN(CCOc2cccc3c2OCCO3)C1,21

# Target: T1, 5-hydroxytryptamine receptor 1A
# Experiment: Antagonism of 5-hydroxytryptamine 1A receptor determined in vitro
# Format: functional
row,SMILES,IC50
1,C1=C(c2c[nH]c3ncccc23)CCN(CCOc2cccc3[nH]ccc23)C1,12 nM
2,C1=C(c2c[nH]c3ncccc23)CCN(CCOc2cccc3ncccc23)C1,90 nM
3,Fc1ccc2[nH]cc(C3=CCN(CCOc4cccc5c4OCCO5)CC3)c2c1,1040 nM
4,C1=C(c2c[nH]c3ccccc23)CCN(CCOc2cccc3ncccc23)C1,686 nM
5,Fc1ccc2c(C3CCN(CCOc4cccc5c4OCCO5)CC3)c[nH]c2c1,920 nM
6,C1=C(c2c[nH]c3ccccc23)CCN(CCOc2cccc3c2OCCO3)C1,115 nM
7,C1=C(c2c[nH]c3ccccc23)CCN(CCOc2cccc3[nH]ccc23)C1,33 nM

# Target: T2, 5-hydroxytryptamine receptor 1A (Homo sapiens)
# Experiment: In vitro agonist activity at the 5-hydroxytryptamine 1A receptor
# Format: functional
row,SMILES,Emax
1,C1=C(c2c[nH]c3ncccc23)CCN(CCOc2cccc3[nH]ccc23)C1,0
2,C1=C(c2c[nH]c3ncccc23)CCN(CCOc2cccc3ncccc23)C1,0
3,Fc1ccc2[nH]cc(C3=CCN(CCOc4cccc5c4OCCO5)CC3)c2c1,0
4,C1=C(c2c[nH]c3ncccc23)CCN(CCOc2cccc3c2OCCO3)C1,0
5,C1=C(c2c[nH]c3ccccc23)CCN(CCOc2cccc3ncccc23)C1,0
6,Fc1ccc2c(C3CCN(CCOc4cccc5c4OCCO5)CC3)c[nH]c2c1,0
7,C1=C(c2c[nH]c3ccccc23)CCN(CCOc2cccc3c2OCCO3)C1,0
8,C1=C(c2c[nH]c3ccccc23)CCN(CCOc2cccc3[nH]ccc23)C1,0

# Target: T1, 5-hydroxytryptamine receptor 1A
# Experiment: In vitro binding affinity towards Human 5-hydroxytryptamine 1A receptor by the displacement of [3H]8-OH-DPAT
# Format: single protein
# In short: (§1)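 Displacement binding: [³H]-prazosin for α1 and [³H]-8-OH-DPAT for human 5-HT1A. Ki values are the mean of 2–3 experiments at six concentrations, each in triplicate. 95% confidence limits were generally within 15% of the mean.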
row,SMILES,Ki
1,C1=C(c2c[nH]c3ccccc23)CCN(CCOc2cccc3ncccc23)C1,92.6 nM
2,Fc1ccc2c(C3=CCN(CCOc4cccc5c4OCCO5)CC3)c[nH]c2c1,83.6 nM
3,Fc1ccc2c(C3CCN(CCOc4cccc5c4OCCO5)CC3)c[nH]c2c1,19.6 nM
4,C1=C(c2c[nH]c3ccccc23)CCN(CCOc2cccc3[nH]ccc23)C1,21.6 nM

# Target: T1, 5-hydroxytryptamine receptor 1A
# Experiment: Antagonism at the 5-hydroxytryptamine 1A receptor in vitro
# Format: functional
row,SMILES,IC50
1,C1=C(c2c[nH]c3ncccc23)CCN(CCOc2cccc3c2OCCO3)C1,969 nM

# Target: Sodium-dependent serotonin transporter (Homo sapiens, UniProt P31645)
# Sequence (P31645 whole entry): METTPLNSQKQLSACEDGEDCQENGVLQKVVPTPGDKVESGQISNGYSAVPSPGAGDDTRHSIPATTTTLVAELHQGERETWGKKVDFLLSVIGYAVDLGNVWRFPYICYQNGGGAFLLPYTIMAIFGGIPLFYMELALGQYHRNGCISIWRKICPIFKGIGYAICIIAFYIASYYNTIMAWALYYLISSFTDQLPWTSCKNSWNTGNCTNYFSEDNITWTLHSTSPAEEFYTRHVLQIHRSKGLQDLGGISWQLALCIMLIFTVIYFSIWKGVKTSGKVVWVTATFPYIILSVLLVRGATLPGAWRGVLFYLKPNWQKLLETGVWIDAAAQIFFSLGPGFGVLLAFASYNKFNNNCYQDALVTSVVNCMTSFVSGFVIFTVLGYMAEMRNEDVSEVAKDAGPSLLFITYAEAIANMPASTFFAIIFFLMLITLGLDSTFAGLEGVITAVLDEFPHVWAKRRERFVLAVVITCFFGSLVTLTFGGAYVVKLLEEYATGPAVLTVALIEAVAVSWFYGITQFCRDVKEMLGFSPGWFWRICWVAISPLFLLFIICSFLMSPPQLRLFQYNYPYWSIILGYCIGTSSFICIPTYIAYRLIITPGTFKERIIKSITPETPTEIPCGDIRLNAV
# Experiment: Affinity for HC Serotonin transporter determined in vitro by incubating compound and [3H]5-HT with human carcinoma (Jar cells), previously treated with staurosporine
# Format: cell-based
# In short: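 Read-out is specific [³H]-5-HT uptake into Jar human carcinoma cells pretreated with staurosporine to enhance transporter expression, after incubation with the test compound.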
row,SMILES,Ki
1,C1=C(c2c[nH]c3ncccc23)CCN(CCOc2cccc3[nH]ccc23)C1,175 nM
2,C1=C(c2c[nH]c3ncccc23)CCN(CCOc2cccc3ncccc23)C1,387 nM
3,Fc1ccc2[nH]cc(C3=CCN(CCOc4cccc5c4OCCO5)CC3)c2c1,46.9 nM
4,C1=C(c2c[nH]c3ncccc23)CCN(CCOc2cccc3c2OCCO3)C1,276 nM
5,C1=C(c2c[nH]c3ccccc23)CCN(CCOc2cccc3ncccc23)C1,93.6 nM
6,Fc1ccc2c(C3=CCN(CCOc4cccc5c4OCCO5)CC3)c[nH]c2c1,19.8 nM
7,Fc1ccc2c(C3CCN(CCOc4cccc5c4OCCO5)CC3)c[nH]c2c1,128 nM
8,C1=C(c2c[nH]c3ccccc23)CCN(CCOc2cccc3c2OCCO3)C1,45 nM
9,C1=C(c2c[nH]c3ccccc23)CCN(CCOc2cccc3[nH]ccc23)C1,41.2 nM

# Target: T3, Adrenergic receptor alpha-1 (Rattus norvegicus, UniProt P15823+P23944+P43140)
# T3 sequence (P15823 whole entry): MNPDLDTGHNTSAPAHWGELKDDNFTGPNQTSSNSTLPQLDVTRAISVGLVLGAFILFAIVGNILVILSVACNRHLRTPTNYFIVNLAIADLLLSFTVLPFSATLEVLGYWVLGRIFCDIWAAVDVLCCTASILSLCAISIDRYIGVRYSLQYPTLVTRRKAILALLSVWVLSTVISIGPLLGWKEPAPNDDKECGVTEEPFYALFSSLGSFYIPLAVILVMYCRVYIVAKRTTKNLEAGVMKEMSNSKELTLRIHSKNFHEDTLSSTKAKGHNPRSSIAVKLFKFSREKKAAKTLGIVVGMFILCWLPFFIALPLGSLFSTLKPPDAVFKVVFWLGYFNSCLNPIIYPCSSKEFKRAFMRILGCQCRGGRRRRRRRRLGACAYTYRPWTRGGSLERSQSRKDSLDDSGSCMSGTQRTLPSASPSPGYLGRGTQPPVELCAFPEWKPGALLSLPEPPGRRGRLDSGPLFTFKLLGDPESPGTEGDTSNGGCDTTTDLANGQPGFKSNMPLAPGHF
# T3 sequence (P23944 whole entry): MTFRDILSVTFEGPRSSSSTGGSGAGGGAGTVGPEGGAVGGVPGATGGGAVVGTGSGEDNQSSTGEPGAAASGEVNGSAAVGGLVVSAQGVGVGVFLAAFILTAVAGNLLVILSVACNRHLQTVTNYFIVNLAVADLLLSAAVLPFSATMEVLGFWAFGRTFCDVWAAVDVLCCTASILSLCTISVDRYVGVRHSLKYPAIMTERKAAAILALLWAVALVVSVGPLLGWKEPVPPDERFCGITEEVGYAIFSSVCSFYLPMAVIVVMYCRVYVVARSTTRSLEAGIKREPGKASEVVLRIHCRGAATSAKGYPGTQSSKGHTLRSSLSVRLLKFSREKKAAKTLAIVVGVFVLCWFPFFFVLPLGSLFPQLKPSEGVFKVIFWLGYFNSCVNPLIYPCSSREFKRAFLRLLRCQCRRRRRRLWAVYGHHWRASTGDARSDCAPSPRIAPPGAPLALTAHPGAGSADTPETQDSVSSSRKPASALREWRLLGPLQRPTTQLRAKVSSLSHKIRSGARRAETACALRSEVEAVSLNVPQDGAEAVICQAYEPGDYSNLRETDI
# T3 sequence (P43140 whole entry): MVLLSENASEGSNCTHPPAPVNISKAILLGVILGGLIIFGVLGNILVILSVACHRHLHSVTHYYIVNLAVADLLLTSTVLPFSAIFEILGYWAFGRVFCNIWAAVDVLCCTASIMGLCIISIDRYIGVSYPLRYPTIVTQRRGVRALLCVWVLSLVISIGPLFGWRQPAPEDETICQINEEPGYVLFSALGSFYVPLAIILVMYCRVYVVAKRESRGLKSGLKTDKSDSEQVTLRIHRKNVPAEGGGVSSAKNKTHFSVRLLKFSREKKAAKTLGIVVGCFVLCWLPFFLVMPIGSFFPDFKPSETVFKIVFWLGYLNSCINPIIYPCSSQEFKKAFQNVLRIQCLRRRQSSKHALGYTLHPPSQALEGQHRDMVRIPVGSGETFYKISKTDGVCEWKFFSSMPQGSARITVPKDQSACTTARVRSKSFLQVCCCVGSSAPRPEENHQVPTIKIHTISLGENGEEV
# Experiment: In vitro binding affinity towards Alpha-1 adrenergic receptor was determined by the displacement of [3H]prazosin
# Format: protein assay
# In short: as §1
row,SMILES,Ki
1,C1=C(c2c[nH]c3ncccc23)CCN(CCOc2cccc3[nH]ccc23)C1,0.9 nM
2,C1=C(c2c[nH]c3ncccc23)CCN(CCOc2cccc3ncccc23)C1,78 nM
3,Fc1ccc2[nH]cc(C3=CCN(CCOc4cccc5c4OCCO5)CC3)c2c1,30 nM
4,C1=C(c2c[nH]c3ncccc23)CCN(CCOc2cccc3c2OCCO3)C1,33 nM
5,C1=C(c2c[nH]c3ccccc23)CCN(CCOc2cccc3ncccc23)C1,3.6 nM
6,Fc1ccc2c(C3=CCN(CCOc4cccc5c4OCCO5)CC3)c[nH]c2c1,4.1 nM
7,Fc1ccc2c(C3CCN(CCOc4cccc5c4OCCO5)CC3)c[nH]c2c1,2.8 nM
8,C1=C(c2c[nH]c3ccccc23)CCN(CCOc2cccc3c2OCCO3)C1,4.7 nM
9,C1=C(c2c[nH]c3ccccc23)CCN(CCOc2cccc3[nH]ccc23)C1,0.19 nM

# Target: Sodium-dependent serotonin transporter (Rattus norvegicus, UniProt P31652)
# Sequence (P31652 whole entry): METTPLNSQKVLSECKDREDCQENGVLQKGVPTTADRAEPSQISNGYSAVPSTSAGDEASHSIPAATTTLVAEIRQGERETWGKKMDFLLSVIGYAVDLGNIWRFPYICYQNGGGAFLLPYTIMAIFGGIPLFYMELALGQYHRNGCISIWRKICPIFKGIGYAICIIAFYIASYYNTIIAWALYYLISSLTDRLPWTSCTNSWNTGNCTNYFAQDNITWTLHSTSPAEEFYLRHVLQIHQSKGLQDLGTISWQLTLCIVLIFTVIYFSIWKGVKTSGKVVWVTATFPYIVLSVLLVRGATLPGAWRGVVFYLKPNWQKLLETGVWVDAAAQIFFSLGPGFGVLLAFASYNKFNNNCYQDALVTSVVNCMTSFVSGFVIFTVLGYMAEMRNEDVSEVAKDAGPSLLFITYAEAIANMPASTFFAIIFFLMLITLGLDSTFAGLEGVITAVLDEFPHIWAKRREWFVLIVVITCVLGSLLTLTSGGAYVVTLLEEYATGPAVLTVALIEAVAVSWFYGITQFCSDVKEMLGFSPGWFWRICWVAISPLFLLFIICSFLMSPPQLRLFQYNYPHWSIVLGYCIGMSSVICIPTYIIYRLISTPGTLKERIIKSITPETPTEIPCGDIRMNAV
# Experiment: Affinity for RB Serotonin transporter was determined in vitro by incubating compound
# In short: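 Radioligand binding to the 5-HT transporter with [³H]-paroxetine. Ki values are the mean of 2–3 experiments, each run in triplicate at six concentrations. 95% confidence limits were generally within 15% of the mean.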
row,SMILES,Ki
1,Fc1ccc2[nH]cc(C3=CCN(CCOc4cccc5c4OCCO5)CC3)c2c1,1.17 nM
2,C1=C(c2c[nH]c3ccccc23)CCN(CCOc2cccc3ncccc23)C1,0.23 nM
3,Fc1ccc2c(C3=CCN(CCOc4cccc5c4OCCO5)CC3)c[nH]c2c1,0.15 nM
4,Fc1ccc2[nH]cc(CC3CCN(CCOc4cccc5c4OCCO5)CC3)c2c1,0.01 nM
5,Fc1ccc2c(C3CCN(CCOc4cccc5c4OCCO5)CC3)c[nH]c2c1,4.7 nM
6,C1=C(c2c[nH]c3ccccc23)CCN(CCOc2cccc3c2OCCO3)C1,0.17 nM
7,C1=C(c2c[nH]c3ccccc23)CCN(CCOc2cccc3[nH]ccc23)C1,0.03 nM

# Target: T2, 5-hydroxytryptamine receptor 1A (Homo sapiens)
# Experiment: Agonist activity at the 5-hydroxytryptamine 1A receptor determined in vitro using a [35S]GTP-gamma-S,
# Format: functional
row,SMILES,Emax
1,C1=C(c2c[nH]c3ccccc23)CCN(CCOc2cccc3[nH]ccc23)C1,7.5
